ChEMBL document CHEMBL4138288, “Crispenes F and G, cis-Clerodane Furanoditerpenoids from Tinospora crispa, Inhibit STAT3 Dimerization” (J Nat Prod, 2018)

Key:
[1] = Inhibition of FAM-pYLPQTV binding to unphosphorylated STAT3 beta (unknown origin) expressed in Escherichia coli BL21 Rosetta cells after 5 mins by fluorescence polarization assay; set-up: species or system Homo sapiens
In short: (§1)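 Unphosphorylated STAT3βtc was expressed in E. coli with IPTG induction overnight at 21 °C, then purified by ion exchange. In PBS pH 7.4, 350 nM protein was mixed with 10 nM FAM-pYLPQTV (final). Base polarization was read, inhibitor was added, the plate was shaken 5 min and read again. % inhibition = (X−Y)/X×100, each term corrected for free probe.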

[2] = organism: Homo sapiens; assay: Inhibition of unphosphorylated STAT3 beta dimerization (unknown origin) expressed in Escherichia coli BL21 Rosetta cells at 100 uM after 5 mins by fluorescence polarization assay relative to pYLKTKF
In short: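 Same STAT3βtc/FAM-pYLPQTV polarization displacement setup: 350 nM protein, 10 nM probe, PBS pH 7.4, 5 min after addition. Ligand tested at 100 μM. Its % inhibition (B) was expressed as B/A×100, where A is the % inhibition from 100 μM […], taken as 100%.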

[3] = organism: Homo sapiens; assay: Inhibition of unphosphorylated STAT3 beta dimerization (unknown origin) expressed in Escherichia coli BL21 Rosetta cells at 100 uM after 5 mins by fluorescence polarization assay relative to STA-21
[4] = Inhibition of unphosphorylated STAT3 beta dimerization (unknown origin) expressed in Escherichia coli BL21 Rosetta cells after 5 mins by fluorescence polarization assay; set-up: species or system Homo sapiens; in short: as §1
[5] = tested on: MDA-MB-231; assay: Cytotoxicity against human MDA-MB-231 cells assessed as reduction in cell viability after 24 hrs by MTT assay; format: functional, cell-based; details: MDA-MB-231, 24 h
In short: (§2)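 Cells kept at 37 °C, 5% CO2. MDA-MB-231 were grown in DMEM with 10% FBS, 2 mM L-glutamine, NEAA and pen-strep, seeded at 2500 cells/well. A4 were grown in RPMI 1640 with 10% FBS and pen-strep, seeded at 5000 cells/well. WI-38 were grown in DMEM with 10% FBS, seeded at 5000 cells/well. Plates rested 24 h before compound was added in triplicate. MTT absorbance was read at 570 nm.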

[6] = Cytotoxicity against human A4 cells assessed as reduction in cell viability after 24 hrs by MTT assay; format: functional, cell-based; in short: as §2
[7] = tested on: WI-38; assay: Cytotoxicity against human WI38 cells assessed as reduction in cell viability at 100 uM after 24 hrs by MTT assay; format: cell-based; details: wi-38, 24 h; in short: as §2

Structure (SMILES) | IC50 [1] [µM] | inhibition [2] [%] | inhibition [3] [%] | IC50 [4] [µM] | IC50 [5] [µM] | IC50 [6] [µM] | Activity [7]
COC(=O)C1=C[C@H](O)C[C@H]2[C@@]1(C)C=C[C@](O)(C(=O)O)[C@@]2(C)CC(OC(C)=O)c1ccoc1 (stereo not given in full) | 42 | 60 | 119 | 42 | 10 | > 10 | Non-Toxic
C[C@@]1(CC(O)c2ccoc2)C(C(=O)O)=CC[C@]2(C)[C@H]1[C@H]1C=C[C@@]2(O)C(=O)O1 (stereo not given in full) | 17 | 72 | 130 | 17 | 7.8 | > 10 | Non-Toxic
C[C@H]1C[C@H]2OC(=O)[C@@]34O[C@@H]3CC[C@@H]([C@]1(C)CCC1=CCOC1=O)[C@@]24C | – | – | – | – | 5.4 | – | –
